Publication PMC7249612 (Biochemistry, 2016)

How the values were obtained:
LoxA [1] = format: biochemical, Pseudomonas aeruginosa; conditions: for Kcat / Km: substrate of LoxA, 25 mM HEPES pH 7.0
12-LOX = target: T1, 12-LOX (Homo sapiens, UniProt P18054); assay: Human LOX isozyme specificity screen, 12-LOX; format: biochemical; conditions: 25 μM inhibitor, 10 μM AA
T1 sequence (P18054 1-663): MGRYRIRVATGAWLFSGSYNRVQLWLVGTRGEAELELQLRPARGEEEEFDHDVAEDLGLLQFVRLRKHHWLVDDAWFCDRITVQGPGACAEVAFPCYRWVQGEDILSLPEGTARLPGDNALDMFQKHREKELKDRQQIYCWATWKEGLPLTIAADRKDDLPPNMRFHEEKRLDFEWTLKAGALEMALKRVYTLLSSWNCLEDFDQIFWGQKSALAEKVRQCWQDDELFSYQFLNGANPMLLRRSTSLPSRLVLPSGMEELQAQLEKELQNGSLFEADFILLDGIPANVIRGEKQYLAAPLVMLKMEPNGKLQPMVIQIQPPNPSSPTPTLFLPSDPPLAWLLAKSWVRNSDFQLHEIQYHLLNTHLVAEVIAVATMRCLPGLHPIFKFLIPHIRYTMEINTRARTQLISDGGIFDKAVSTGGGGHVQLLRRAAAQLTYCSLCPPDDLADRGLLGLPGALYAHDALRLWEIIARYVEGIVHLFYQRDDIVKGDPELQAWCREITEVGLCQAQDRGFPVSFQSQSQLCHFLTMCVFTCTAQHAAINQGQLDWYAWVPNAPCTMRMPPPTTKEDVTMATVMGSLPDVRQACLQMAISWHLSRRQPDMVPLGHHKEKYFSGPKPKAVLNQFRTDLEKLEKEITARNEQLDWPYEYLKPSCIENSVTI

15-LOX-2 = target: T2, 15-LOX-2 (Homo sapiens, UniProt O15296); assay: Human LOX isozyme specificity screen, 15-LOX-2; format: biochemical; conditions: 25 μM inhibitor, 10 μM AA
T2 sequence (O15296 1-676): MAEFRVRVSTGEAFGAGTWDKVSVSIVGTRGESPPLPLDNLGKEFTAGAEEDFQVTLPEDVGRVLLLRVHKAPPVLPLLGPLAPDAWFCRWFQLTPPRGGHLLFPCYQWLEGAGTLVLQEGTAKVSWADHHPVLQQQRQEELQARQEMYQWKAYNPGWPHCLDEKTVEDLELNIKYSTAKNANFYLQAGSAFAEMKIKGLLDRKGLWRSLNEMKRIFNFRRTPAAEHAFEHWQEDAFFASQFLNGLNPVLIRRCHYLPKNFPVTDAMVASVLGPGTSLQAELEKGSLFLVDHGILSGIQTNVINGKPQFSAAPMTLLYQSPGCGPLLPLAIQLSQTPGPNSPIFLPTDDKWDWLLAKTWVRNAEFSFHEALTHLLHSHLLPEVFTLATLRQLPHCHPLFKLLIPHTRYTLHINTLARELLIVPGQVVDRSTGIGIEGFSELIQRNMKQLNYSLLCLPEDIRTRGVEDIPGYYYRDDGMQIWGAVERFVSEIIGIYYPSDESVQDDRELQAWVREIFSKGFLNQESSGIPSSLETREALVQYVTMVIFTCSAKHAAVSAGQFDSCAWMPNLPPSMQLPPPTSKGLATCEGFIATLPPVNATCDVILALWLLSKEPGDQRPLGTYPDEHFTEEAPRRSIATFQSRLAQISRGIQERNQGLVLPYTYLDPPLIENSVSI

LoxA [2] = assay: LoxA inhibition, manual cuvette assay; format: biochemical, Pseudomonas aeruginosa; conditions: for single-point screen inhibition percentage, LoxA: 25 μM inhibitor, 10 μM AA; for selectivity for LoxA versus human LOX isozymes: from single-point screens at 25 μM
5-LOX = target: T3, 5-LOX (Homo sapiens, UniProt P09917); assay: Human LOX isozyme specificity screen, 5-LOX; format: biochemical; conditions: 25 μM inhibitor, 10 μM AA
T3 sequence (P09917 1-674): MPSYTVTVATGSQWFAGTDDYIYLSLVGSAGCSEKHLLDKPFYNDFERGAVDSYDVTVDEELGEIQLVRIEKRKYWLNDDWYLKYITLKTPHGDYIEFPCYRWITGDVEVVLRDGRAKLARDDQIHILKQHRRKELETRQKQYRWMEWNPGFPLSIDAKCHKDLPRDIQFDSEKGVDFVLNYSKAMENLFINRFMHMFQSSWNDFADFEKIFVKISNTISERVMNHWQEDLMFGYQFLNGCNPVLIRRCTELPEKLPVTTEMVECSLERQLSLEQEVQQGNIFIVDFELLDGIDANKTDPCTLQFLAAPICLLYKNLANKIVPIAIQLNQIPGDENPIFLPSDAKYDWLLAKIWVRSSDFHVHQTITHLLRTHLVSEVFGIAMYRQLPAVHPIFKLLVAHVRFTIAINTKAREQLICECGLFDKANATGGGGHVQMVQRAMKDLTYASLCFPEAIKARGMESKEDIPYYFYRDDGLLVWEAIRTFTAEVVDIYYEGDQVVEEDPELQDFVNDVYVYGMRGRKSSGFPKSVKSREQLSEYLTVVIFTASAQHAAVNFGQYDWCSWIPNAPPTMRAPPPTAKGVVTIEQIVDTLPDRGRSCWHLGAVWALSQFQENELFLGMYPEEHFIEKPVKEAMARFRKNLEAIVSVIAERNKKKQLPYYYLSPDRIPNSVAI

15-LOX-1 = target: T4, 15-LOX-1 (Homo sapiens, UniProt P16050); assay: Human LOX isozyme specificity screen, 15-LOX-1; format: biochemical; conditions: 25 μM inhibitor, 10 μM AA
T4 sequence (P16050 1-662): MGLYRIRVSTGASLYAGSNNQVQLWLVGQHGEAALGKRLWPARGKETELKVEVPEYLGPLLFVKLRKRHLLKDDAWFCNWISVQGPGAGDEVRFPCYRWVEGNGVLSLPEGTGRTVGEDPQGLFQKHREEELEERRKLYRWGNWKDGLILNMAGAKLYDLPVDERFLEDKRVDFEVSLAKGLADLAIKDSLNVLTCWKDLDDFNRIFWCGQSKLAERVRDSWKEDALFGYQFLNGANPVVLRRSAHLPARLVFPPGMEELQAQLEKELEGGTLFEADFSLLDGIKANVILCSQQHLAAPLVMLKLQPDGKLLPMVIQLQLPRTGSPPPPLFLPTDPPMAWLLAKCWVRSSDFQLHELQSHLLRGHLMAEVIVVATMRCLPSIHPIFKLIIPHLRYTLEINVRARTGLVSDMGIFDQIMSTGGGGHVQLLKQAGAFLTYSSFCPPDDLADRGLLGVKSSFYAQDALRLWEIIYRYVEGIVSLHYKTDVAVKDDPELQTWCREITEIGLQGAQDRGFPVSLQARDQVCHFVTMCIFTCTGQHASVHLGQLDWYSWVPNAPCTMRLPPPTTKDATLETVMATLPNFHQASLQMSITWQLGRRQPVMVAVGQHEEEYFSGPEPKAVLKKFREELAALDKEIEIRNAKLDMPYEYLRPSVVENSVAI

LoxA [3] = assay: LoxA substrate preference; format: biochemical, Pseudomonas aeruginosa; conditions: initial rate at 10 μM substrate, pH 7.0, relative to AA
Outline: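 His6-tagged LoxA was expressed in E. coli BL21(DE3), purified on Ni-NTA, and dosed by iron content. About 7 nM enzyme started each reaction. Each fatty acid substrate was C18 HPLC-purified and used at 10 μM in 25 mM HEPES pH 7.0 without Triton X-100. Initial rate of conjugated diene formation was followed at 234 nm (ε 25000 M−1cm−1) and expressed relative to the AA rate.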

LoxA [4] = assay: LoxA secondary product profile; format: biochemical, Pseudomonas aeruginosa; conditions: 10 μM substrate, pH 7.0

| SMILES | single-point screen inhibition percentage, 12-LOX (12-LOX) [%] | single-point screen inhibition percentage, 15-LOX-2 (15-LOX-2) [%] | single-point screen inhibition percentage, LoxA (LoxA [2]) [%] | single-point screen inhibition percentage, 5-LOX (5-LOX) [%] | single-point screen inhibition percentage, 15-LOX-l (15-LOX-1) [%] | % AA Rate (10 μM) (LoxA [3]) | other results |
| --- | --- | --- | --- | --- | --- | --- | --- |
| CCCCC/C=C\C/C=C\CCCCCCCC(=O)O [d31-LA] |  |  |  |  |  |  | Kcat (LoxA [1]): 0.9 (0.1) s^−1; Km (LoxA [1]): 100 µM |
| O=C(CCCCCN1CCN(c2ccccc2-c2ccccc2)CC1)NC1CCCc2ccccc21 (stereo not drawn) [NCGC00186032] | 36 | 5 | 87 | 78 | 57 |  |  |
| COC(=O)[C@H]1[C@H]2C[C@@H]3c4[nH]c5cc(OC)ccc5c4CCN3C[C@H]2C[C@@H](OC(=O)c2cc(OC)c(OC)c(OC)c2)[C@@H]1OC [NCGC00091250] | 23 | 5 | 69 | 37 | 57 |  |  |
| O=C1NCN(c2ccccc2)C12CCN(CCCC(c1ccc(F)cc1)c1ccc(F)cc1)CC2 [NCGC00015424] | 63 | 21 | 87 | 74 | 76 |  | selectivity for LoxA versus human LOX isozymes (LoxA [2]): selectivity towards LoxA over 12-LOX and 15-LOX-2 and not the other human isozymes |
| CC/C(=C(\c1ccccc1)c1ccc(OCCN(C)C)cc1)c1ccccc1 [NCGC00024928] | 39 | 8 | 82 | 79 | 73 |  |  |
| CC/C=C\C/C=C\C/C=C\C/C=C\C/C=C\C/C=C\CCC(=O)O [DHA] |  |  |  |  |  | 72(10) % |  |
| CC(C)(C)c1ccc(C(=O)CCCN2CCC(OC(c3ccccc3)c3ccccc3)CC2)cc1 [NCGC00164603] | 33 | 0 | 95 | 23 | 76 |  |  |
| CC(Cc1ccc(O)c(O)c1)C(C)Cc1ccc(O)c(O)c1 (stereo not drawn) [NDGA, nordihydroguaiaretic acid, reference compound] |  |  |  |  |  |  | IC50 value against LoxA (LoxA [2]; compared with the human enzymes): comparable to the values obtained against the human enzymes |
| CC/C=C\C/C=C\C/C=C\C/C=C\C/C=C\CCCC(=O)O [EPA] |  |  |  |  |  | 61(10) % |  |
| CCCCC/C=C\C/C=C\CCCCCCCCCC(=O)O [EDA] |  |  |  |  |  | 33(10) % |  |
| CCCCCC(/C=C/C=C\C/C=C\C/C=C\CCCC(=O)O)OO (stereo not drawn) [15-HpETE, 15-hydroperoxyeicosatetraenoic acid] |  |  |  |  |  |  | times slower relative to the Kcat with AA (LoxA [4]): 10,000 times |
| CCCCC/C=C\C/C=C\C/C=C\C=C\[C@@H](O)CCCC(=O)O [5-HETE] |  |  |  |  |  |  | times slower relative to the Kcat with AA (LoxA [4]): 100,000 times |
| Fc1ccc(C(OCCN2CCN(CCCc3ccccc3)CC2)c2ccc(F)cc2)cc1 [NCGC00015300] | 48 | 13 | 83 | 41 | 65 |  |  |
| CCCCC/C=C\C/C=C\C/C=C\CCCCCCC(=O)O [DGLA, Dihomo-gamma-linolenic acid] |  |  |  |  |  | 44(10) % |  |
| Fc1ccc(C(c2ccc(F)cc2)N2CCN(C/C=C\c3ccccc3)CC2)cc1 [NCGC00018102] | 25 | 0 | 86 | 96 | 65 |  | selectivity for LoxA versus human LOX isozymes (LoxA [2]): selectivity towards LoxA over 12-LOX, 15-LOX-1, and 15-LOX-2; IC50 (LoxA [2]; read-out: LoxA IC50, manual cuvette assay, pH 7.0, 10 μM AA): 4.5 ± 0.4 µM |
| O=c1[nH]c2ccccc2n1C1CCN(CCCC(c2ccc(F)cc2)c2ccc(F)cc2)CC1 [NCGC00015802] | 50 | 16 | 90 | 80 | 69 |  | selectivity for LoxA versus human LOX isozymes (LoxA [2]): selectivity towards LoxA over 12-LOX, 15-LOX-1, and 15-LOX-2 |
| CC/C=C\C/C=C\C/C=C\CCCCCCCC(=O)O [ALA] |  |  |  |  |  | 78(10) % |  |
| CCCCC/C=C\C/C=C\C/C=C\CCCCC(=O)O [GLA] |  |  |  |  |  | 44(10) % |  |
| CN[C@H]1CC[C@@H](c2ccc(Cl)c(Cl)c2)c2ccccc21.Cl [NCGC00092386] | 26 | 5 | 76 | 83 | 51 |  |  |
| Nc1ncnc2c1c(-c1ccc(Oc3ccccc3)cc1)cn2C1CCCC1 [NCGC00015280] | 38 | 0 | 86 | 42 | 51 |  |  |
| CCCCC/C=C\C/C=C\CCCCCCCC(=O)O [LA, linoleic acid] |  |  |  |  |  | 72(10) % | KIE for Kcat (LoxA [1]; noncompetitive, LA versus perdeuterated LA): 32 +/− 6; Kcat (LoxA [1]): 28 (2) s^−1; Km (LoxA [1]): 7 µM |
